Experimental data from ChEMBL document CHEMBL5385940 (J Nat Prod, 2024).
Active and inactive are the calls of the source. The calls are words filed in the database; no cut-off is given here.

Key:
[1] = Cytotoxicity against mouse 3T3-L1 cells assessed as cell viability at 3 uM incubated for 48 hrs by CCK-8 assay relative to control; format: toxicity, cell-based; conditions: read-out: Activity
Method in brief: (§1)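 3T3-L1 preadipocytes seeded at 1 × 10^3 cells/well and left 12 h, then exposed to alkaloids for 48 h. Viability by CCK-8, absorbance at 450 nm, relative to control. Lovastatin 5 μM included. Mean ± SD, n = 3.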

[2] = Cytotoxicity against mouse 3T3-L1 cells transfected with Lenti-PPARgamma-Luc reporter assessed as cell viability at 5 uM incubated for 48 hrs by CCK-8 assay relative to control; format: toxicity, cell-based; conditions: read-out: Activity
Method in brief: (§2)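 3T3-L1-Lenti-PPARγ-Luc reporter cells (lentivirus-transduced) exposed to alkaloids at a range of concentrations. Viability by CCK-8, absorbance at 450 nm, relative to control, used to set maximum noncytotoxic concentrations. Triplicate.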

[3] = test system: 3T3-L1; test: Inhibition of adipogenesis in mouse 3T3-L1 cells assessed as downregulation of PPARgamma relative protein level […] by Western blot analysis; format: functional, cell-based
Method in brief: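 Differentiated 3T3-L1 adipocytes treated with alkaloids at several doses. Lysed in RIPA with PMSF on ice for 30 min. Proteins transferred to PVDF and blocked with 5% skim milk for 2 h at 25 °C. Primary antibody 2 h, HRP secondary 1 h. PPARγ protein level expressed relative to control. n = 3.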

[4] = Cytotoxicity against mouse 3T3-L1 cells transfected with Lenti-PPARgamma-Luc reporter assessed as cell viability at 0.1 uM incubated for 48 hrs by CCK-8 assay relative to control; format: toxicity, cell-based; conditions: read-out: Activity; method in brief: as §2
[5] = Cytotoxicity against mouse 3T3-L1 cells assessed as cell viability at 5 uM incubated for 48 hrs by CCK-8 assay relative to control; format: toxicity, cell-based; conditions: read-out: Activity; method in brief: as §1
[6] = test system: 3T3-L1; test: Anti-adipogenic activity in mouse 3T3-L1 preadipocytes assessed as inhibition of lipid accumulation incubated for 6 days by Nile Red staining based fluorescence microscopic analysis; format: functional, cell-based; conditions: time 6.0 day
[7] = Cytotoxicity against mouse 3T3-L1 cells assessed as cell viability at 7.5 uM incubated for 48 hrs by CCK-8 assay relative to control; format: toxicity, cell-based; conditions: read-out: Activity; method in brief: as §1
[8] = Cytotoxicity against mouse 3T3-L1 cells transfected with Lenti-PPARgamma-Luc reporter assessed as cell viability at 7.5 uM incubated for 48 hrs by CCK-8 assay relative to control; format: toxicity, cell-based; conditions: read-out: Activity; method in brief: as §2
[9] = Cytotoxicity against mouse 3T3-L1 cells assessed as cell viability at 10 uM incubated for 48 hrs by CCK-8 assay relative to control; format: toxicity, cell-based; conditions: read-out: Activity; method in brief: as §1
[10] = Cytotoxicity against mouse 3T3-L1 cells transfected with Lenti-PPARgamma-Luc reporter assessed as cell viability at 1 uM incubated for 48 hrs by CCK-8 assay relative to control; format: toxicity, cell-based; conditions: read-out: Activity; method in brief: as §2
[11] = Cytotoxicity against mouse 3T3-L1 cells transfected with Lenti-PPARgamma-Luc reporter assessed as cell viability at 4 uM incubated for 48 hrs by CCK-8 assay relative to control; format: toxicity, cell-based; conditions: read-out: Activity; method in brief: as §2
[12] = Cytotoxicity against mouse 3T3-L1 cells assessed as cell viability at 1 uM incubated for 48 hrs by CCK-8 assay relative to control; format: toxicity, cell-based; conditions: read-out: Activity; method in brief: as §1
[13] = test system: 3T3-L1; test: Anti-adipogenic activity in mouse 3T3-L1 cells transfected with Lenti-PPARgamma-Luc reporter assessed as inhibition of PPARgamma expression by luminescence based microplate reader analysis; format: functional, cell-based
[14] = Cytotoxicity against mouse 3T3-L1 cells transfected with Lenti-PPARgamma-Luc reporter assessed as cell viability at 10 uM incubated for 48 hrs by CCK-8 assay relative to control; format: toxicity, cell-based; conditions: read-out: Activity; method in brief: as §2
[15] = Cytotoxicity against mouse 3T3-L1 cells transfected with Lenti-PPARgamma-Luc reporter assessed as cell viability at 3 uM incubated for 48 hrs by CCK-8 assay relative to control; format: toxicity, cell-based; conditions: read-out: Activity; method in brief: as §2
[16] = Cytotoxicity against mouse 3T3-L1 cells transfected with Lenti-PPARgamma-Luc reporter assessed as cell viability at 2 uM incubated for 48 hrs by CCK-8 assay relative to control; format: toxicity, cell-based; conditions: read-out: Activity; method in brief: as §2
[17] = Cytotoxicity against mouse 3T3-L1 cells assessed as cell viability at 15 uM incubated for 48 hrs by CCK-8 assay relative to control; format: toxicity, cell-based; conditions: read-out: Activity; method in brief: as §1
[18] = Cytotoxicity against mouse 3T3-L1 cells assessed as cell viability at 20 uM incubated for 48 hrs by CCK-8 assay relative to control; format: toxicity, cell-based; conditions: read-out: Activity; method in brief: as §1
[19] = Cytotoxicity against mouse 3T3-L1 cells assessed as cell viability at 25 uM incubated for 48 hrs by CCK-8 assay relative to control; format: toxicity, cell-based; conditions: read-out: Activity; method in brief: as §1
[20] = Cytotoxicity against mouse 3T3-L1 cells transfected with Lenti-PPARgamma-Luc reporter assessed as cell viability at 15 uM incubated for 48 hrs by CCK-8 assay relative to control; format: toxicity, cell-based; conditions: read-out: Activity; method in brief: as §2
[21] = Cytotoxicity against mouse 3T3-L1 cells transfected with Lenti-PPARgamma-Luc reporter assessed as cell viability at 20 uM incubated for 48 hrs by CCK-8 assay relative to control; format: toxicity, cell-based; conditions: read-out: Activity; method in brief: as §2
[22] = Cytotoxicity against mouse 3T3-L1 cells transfected with Lenti-PPARgamma-Luc reporter assessed as cell viability at 2.5 uM incubated for 48 hrs by CCK-8 assay relative to control; format: toxicity, cell-based; conditions: read-out: Activity; method in brief: as §2
[23] = Cytotoxicity against mouse 3T3-L1 cells assessed as cell viability at 2.5 uM incubated for 48 hrs by CCK-8 assay relative to control; format: toxicity, cell-based; conditions: read-out: Activity; method in brief: as §1
[24] = Cytotoxicity against mouse 3T3-L1 cells transfected with Lenti-PPARgamma-Luc reporter assessed as cell viability at 25 uM incubated for 48 hrs by CCK-8 assay relative to control; format: toxicity, cell-based; conditions: read-out: Activity; method in brief: as §2
[25] = Cytotoxicity against mouse 3T3-L1 cells transfected with Lenti-PPARgamma-Luc reporter assessed as cell viability at 30 uM incubated for 48 hrs by CCK-8 assay relative to control; format: toxicity, cell-based; conditions: read-out: Activity; method in brief: as §2

SMILES | viability at 48 h, 5 µM [2] [%] | inhibition [3] | viability at 48 h, 0.1 µM [4] [%] | viability at 48 h, 5 µM [5] [%] | Activity [6] | viability at 48 h, 7.5 µM [8] [%] | viability at 48 h, 10 µM [9] [%] | viability at 48 h, 1 µM [10] [%] | Activity [13] | IC50 [13] [µM] | viability at 48 h, 10 µM [14] [%] | viability at 48 h, 15 µM [17] [%] | viability at 48 h, 20 µM [18] [%] | viability at 48 h, 25 µM [19] [%] | viability at 48 h, 15 µM [20] [%] | viability at 48 h, 20 µM [21] [%] | viability at 48 h, 2.5 µM [22] [%] | also measured
C=C(c1ccc(O)c(Oc2cc3c(cc2OC)CCN(C)[C@@H]3Cc2ccc(OC)cc2)c1)[C@H]1c2cc(O)c(OC)cc2CCN1C | > 80 | Active | > 80 | > 80 | Dose-Dependent Effect | < 80 | < 80 | > 80 | Dose-Dependent Effect | 4.5 | < 80 |  |  |  |  |  |  | viability at 48 h, 3 µM [1]: > 80%; viability at 48 h, 7.5 µM [7]: < 80%; viability at 48 h, 4 µM [11]: > 80%; viability at 48 h, 1 µM [12]: > 80%; viability at 48 h, 3 µM [15]: > 80%; viability at 48 h, 2 µM [16]: > 80%
C=C(c1ccc(OC)cc1)[C@@H]1c2cc(Oc3cc(C[C@H]4c5cc(OC)c(OC)cc5CCN4C)ccc3O)c(OC)cc2CCN1C | > 80 | Active | > 80 | > 80 | Dose-Dependent Effect | > 80 | > 80 | > 80 | Dose-Dependent Effect |  | > 80 | > 80 | < 80 | < 80 | > 80 | < 80 | > 80 | 
COc1ccc(C[C@@H]2c3cc(Oc4cc(C[C@H]5c6cc(OC)c(OC)cc6CCN5C)ccc4O)c(OC)cc3CCN2C)cc1 | > 80 | Active | > 80 | > 80 | Dose-Dependent Effect | < 80 | < 80 | > 80 | Dose-Dependent Effect | 4.5 | < 80 | > 80 |  |  |  |  |  | viability at 48 h, 3 µM [1]: > 80%; viability at 48 h, 7.5 µM [7]: < 80%; viability at 48 h, 4 µM [11]: > 80%; viability at 48 h, 1 µM [12]: > 80%; viability at 48 h, 3 µM [15]: > 80%; viability at 48 h, 2 µM [16]: > 80%
C=C(c1ccc(O)c(Oc2cc3c(cc2OC)CCN(C)[C@@H]3Cc2ccc(OC)cc2)c1)[C@@H]1c2cc(O)c(OC)cc2CCN1C | > 80 | Active | > 80 | > 80 | Dose-Dependent Effect | > 80 | > 80 | > 80 | Dose-Dependent Effect | 8.8 | > 80 | < 80 | < 80 |  | < 80 | < 80 | > 80 | viability at 48 h, 2.5 µM [23]: > 80%
COc1cc2c(cc1O)[C@@H](Cc1ccc(O)c(Oc3cc4c(cc3OC)CCN(C)[C@@H]4Cc3ccc(O)cc3)c1)N(C)CC2 | > 80 | Active | > 80 | > 80 | Dose-Dependent Effect |  | > 80 | > 80 | Dose-Dependent Effect |  | > 80 | > 80 | > 80 | < 80 | > 80 | > 80 |  | viability at 48 h, 25 µM [24]: < 80%; viability at 48 h, 30 µM [25]: < 80%
C=C(c1ccc(O)c(Oc2cc3c(cc2OC)CCN(C)[C@@H]3Cc2ccc(OC)cc2)c1)[C@H]1c2cc(OC)c(OC)cc2CCN1C | > 80 | Active | > 80 | > 80 | Dose-Dependent Effect | < 80 | < 80 | > 80 | Dose-Dependent Effect | 4.6 | < 80 |  |  |  |  |  |  | viability at 48 h, 3 µM [1]: > 80%; viability at 48 h, 7.5 µM [7]: < 80%; viability at 48 h, 4 µM [11]: > 80%; viability at 48 h, 1 µM [12]: > 80%; viability at 48 h, 3 µM [15]: > 80%; viability at 48 h, 2 µM [16]: > 80%
COc1ccc(C[C@@H]2c3cc(Oc4cc(/C=C5\CN(C)CCc6cc(OC)c(OC)cc65)ccc4O)c(OC)cc3CCN2C)cc1 | > 80 | Active | > 80 | > 80 | Dose-Dependent Effect | > 80 | > 80 | > 80 | Dose-Dependent Effect |  | > 80 | > 80 | < 80 | < 80 | > 80 | < 80 | > 80 | 
COc1ccc(C[C@@H]2c3cc(Oc4cc(C[C@@H]5c6cc(O)c(OC)cc6CCN5C)ccc4O)c(OC)cc3CCN2C)cc1 [ISOLIENSININE] | > 80 | Active | > 80 | > 80 | Dose-Dependent Effect | > 80 | > 80 | > 80 | Dose-Dependent Effect |  | > 80 | < 80 | < 80 |  | < 80 | < 80 | > 80 | viability at 48 h, 2.5 µM [23]: > 80%
COc1ccc(C[C@@H]2c3cc(Oc4cc(C[C@@H]5c6cc(OC)c(OC)cc6CCN5C)ccc4O)c(OC)cc3CCN2C)cc1 [NEFERINE] | > 80 | Active | > 80 | > 80 | Dose-Dependent Effect | > 80 | > 80 | > 80 | Dose-Dependent Effect | 6.1 | > 80 | < 80 | < 80 |  | < 80 | < 80 | > 80 | viability at 48 h, 2.5 µM [23]: > 80%
CC[C@H](C)C(=O)O[C@H]1C[C@@H](C)C=C2C=C[C@H](C)[C@H](CC[C@@H]3C[C@@H](O)CC(=O)O3)[C@H]21 [LOVASTATIN] |  |  |  | > 80 |  |  |  |  |  |  |  |  |  |  |  |  |  | 
C=C(c1ccc(O)c(Oc2cc3c(cc2OC)CCN(C)[C@@H]3Cc2ccc(OC)cc2)c1)[C@@H]1c2cc(OC)c(OC)cc2CCN1C | > 80 | Active | > 80 | > 80 | Dose-Dependent Effect | > 80 | > 80 | > 80 | Dose-Dependent Effect | 10.7 | > 80 | > 80 | < 80 | < 80 | > 80 | < 80 | > 80 | 
